Reference: ChEMBL document CHEMBL1135224, “Benzamide-based thiolcarbamates: a new class of HIV-1 NCp7 inhibitors” (Bioorg Med Chem Lett, 2002)

How the values were obtained:
[1] = test system: Human immunodeficiency virus 1; assay: In vitro antiviral activity in HIV-1 CEM-SS cytoprotection assay.; assay type: functional, organism-based; details: Human immunodeficiency virus 1, CEM-SS
Outline: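 Cytoprotection assay using CEM-SS cells infected with HIV-1 RF. Run in duplicate, with triplicates at each compound concentration; individual triplicates varied by 10% or less.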

[2] = test system: CEM-SS; assay: In vitro cytotoxicity against CEM-SS cells.; assay type: functional, cell-based; details: Homo sapiens
Outline: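 Growth inhibition of CEM-SS cells measured alongside the HIV-1 cytoprotection assay. Run in duplicate, with triplicates at each concentration; individual triplicates varied by 10% or less.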

Compound	EC50 [1]	IC50 [2]
C[C@H](NC(=O)c1ccccc1SC(=O)NCCBr)C(N)=O	920 nM	8000 nM
NC(=O)CCNC(=O)c1ccccc1SC(=O)NCCBr	480 nM	4900 nM
